Assay: Toxicity liver stage against HepG2, at 10uM
Type: cell-based
Set-up: test concentration 10 uM, cell line HepG2-A16-CD81EGFP
Conditions: human, HepG2-A16-CD81EGFP cells; read-out: INHIBITION
Outline: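 Uninfected HepG2-A16-CD81EGFP cells, 3 × 10^3 per well, 1536-well, plated on prespotted compound at 10 μM final, parasite-free screening media added to match infected plates; puromycin 10 μM positive, DMSO 0.5% negative; run in parallel with 48 h PbLuc assay at 37 °C, 5% CO2; viability by CellTiter-Glo luminescence, normalized to controls.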

| SMILES | cytotoxicity at 10 µM [%] |
| --- | --- |
| CCOCCCNC(=O)C(NC(=O)Cc1cccs1)c1ccc(C)cc1 (stereo not drawn) | 13.2 |
| CNC(=O)c1nc(COc2ccc3c(c2)OCO3)no1 | 2.03 |
| O=C(CCc1ccccc1)NCC1CCN(Cc2ccccc2)CC1 | -6.29 |
| Cc1nnc([C@H]2C[C@H]3OCC[C@H]3N(S(=O)(=O)N(C)C)C2)o1 | -8.44 |
| COc1ccc(N2CCOCC3(CCCN(c4cnccn4)C3)C2)cc1 (stereo not drawn) | 4.29 |
| CCc1ccc(C(O)CN2CCN(c3cccc(OC)c3)CC2)cc1 (stereo not drawn) | 11.2 |
| Cn1nc(C(=O)NC2CCCCC2)cc1NC(=O)C1CC1 | -3.97 |
| Cc1nn(C)c(C)c1CN(C)S(=O)(=O)c1c(C)n[nH]c1C | -2.32 |
| Cc1csc2c(C3CCN(CCOc4ccccc4F)CC3)nc(C)n12 | 5.89 |
| Cn1ccnc1C(O)c1ccccc1N1CCN(Cc2ccsc2)CC1 (stereo not drawn) | 3.19 |
| CN(CCCOc1ccccc1)C(=O)c1csc(-c2nnc[nH]2)n1 | 10.4 |
| N#CCCn1cnc2c(F)cc(Br)cc2c1=O | 0.997 |
| O=C(c1c[nH]nn1)N1CCCC1C1CCCCC1 (stereo not drawn) | 3.81 |
| Cc1cc(C)cc(OCCNC(=O)C(C)Sc2nncn2C)c1 (stereo not drawn) | -46.3 |
| CCc1ccc2c(c1)C(CCNC(=O)Cc1ccc(F)cc1)C(=O)N2 (stereo not drawn) | -44.3 |
| CS(=O)(=O)CCC(=O)Nc1nccn1Cc1ccccc1Cl | -5.98 |
| Cn1cc(NC(=O)c2cccc(-n3cnnn3)c2)cn1 | 5.39 |
| CC(NCCn1cccn1)c1cc(F)ccc1F (stereo not drawn) | 6.33 |
| O=C(NCC1CCCN1Cc1ccccc1)NCC1(O)CCC1 (stereo not drawn) | -9.17 |
| N#CC1COCCN1C(=O)c1ccc2cc[nH]c2c1 (stereo not drawn) | 7.75 |
| CC(C)(NCCCOc1ccc(C#N)cc1)c1nccs1 | -0.476 |
| CCOc1nnc(CN2CCN(CCOC)CC2)s1 | -12.1 |
| CCc1ccc(N2CCC(NS(=O)(=O)N(CC)CC)CC2)cc1 | 0.243 |

| SMILES | cytotoxicity at 10 µM [%] |
| --- | --- |
| Cc1noc(C)c1CN(C)C(=O)NC(C)Cc1ccco1 (stereo not drawn) | 11.3 |
| CC1COCCN1C(=O)c1cnccn1 (stereo not drawn) | -4.36 |
| Clc1cccc(C(CNCc2ccccn2)N2CCOCC2)c1 (stereo not drawn) | -12 |
| N#Cc1ccc(S(=O)(=O)NC(=O)c2csc(-c3ccco3)n2)cc1 | -8.17 |
| COc1ncccc1CNc1snc(Cl)c1C#N | 10.2 |
| CCc1nsc(N2CCCN(C(=O)COc3ccccc3)CC2)n1 | -1.74 |
| CC(=O)c1cccc(NC(=O)CN2CCCC(C3OCCO3)C2)c1 (stereo not drawn) | -3.28 |
| CN(CC(=O)Nc1cccnc1)CC1CCCN1c1cccnn1 (stereo not drawn) | 2.66 |
| CCN(CC1CN(Cc2ccn(C(C)C)n2)CCO1)c1cccnn1 (stereo not drawn) | 5.06 |
| CN(C1CCc2ccccc2C1)S(C)(=O)=O (stereo not drawn) | -3.78 |
| CCOCCOC(C)C(=O)NCc1cn2cc(Cl)ccc2n1 (stereo not drawn) | 8.82 |
| Cc1ncsc1C(=O)N1CCN(CCC(C)C)CC1 | 9.34 |
| Cc1cccc(CC(=O)N2CCOCC2c2c(C)n[nH]c2C)c1 (stereo not drawn) | 9.18 |
| Cc1cc2cc(CNC3CCN(CC(=O)N(C)C)CC3)oc2cc1C | -5.95 |
| CC(C)(C)Cc1nnc(NCc2ccsc2)o1 | -5.36 |
| CCCc1cc(N2CCCC2Cn2nc(C)nc2C)n2ncnc2n1 (stereo not drawn) | -0.82 |
| O=C(Nc1ccc(CC(=O)N2CCSCC2)cc1)NC1CC1 | -2.42 |
| CC(C)c1ccc(CCC(=O)N(C)C2CCN(C)C2=O)cc1 (stereo not drawn) | -7.79 |
| CCc1ncc(C(=O)N2CCn3c(CC)nnc3C2)s1 | 1.03 |
| Cn1cc(Br)cc(NC(=O)Cc2cccs2)c1=O | 2.14 |
| O=C(NCCNc1cnccn1)c1scnc1Cl | 8.11 |
| OCC(O)CSCc1ccc(Cl)cc1Cl (stereo not drawn) | -148 |
| COc1cccc(OCC(=O)N(C)c2cccnc2)c1 | -2.66 |

| SMILES | cytotoxicity at 10 µM [%] |
| --- | --- |
| CN(CC(F)(F)F)C(=O)CNC(=O)N1CCCC(N(C)C)C1 (stereo not drawn) | -7.91 |
| Cc1nnc(CN2CCCC2c2ccsc2)o1 (stereo not drawn) | 3.22 |
| CC(C)N(Cc1ccc(C#N)cc1)C(=O)Nc1ccccn1 | -0.518 |
| Cc1nc(NC(=O)OC(C)(C)C)sc1C#N | -10 |
| OC1CCN(Cc2ccc(CNc3ccc(Cl)cn3)cc2)CC1 | 0.313 |
| O=C(CN1CCOCC1CC(=O)c1ccco1)NCc1ccccn1 (stereo not drawn) | -4.92 |
| COc1cccc(C(O)CN2CCN(C(=O)c3ccsc3)CC2)c1 (stereo not drawn) | -48.1 |
| N#CCCCN1CCCC1Cc1ccccc1 (stereo not drawn) | -45.4 |
| Cn1nc(C(C)(C)C)cc1NC(=O)Cn1ccccc1=O | -10.5 |
| O=C(CCc1ccc(F)cc1)NCc1ccnc(NC2CC2)c1 | -8.78 |
| CC1CN(Cc2cccc(C#N)c2)CCN1c1ccc2nncn2n1 (stereo not drawn) | 9.56 |
| CNC(=O)c1cnc(/C=C/c2cc(OC)c(OC)c(OC)c2)s1 | -15.5 |
| CN(Cc1ccc(C#N)cc1)Cc1noc(C(C)(C)C)n1 | -2.09 |
| Cc1cnn(CC(C)NCc2nc(-c3ccco3)no2)c1 (stereo not drawn) | -16 |
| CCCS(=O)(=O)N1C[C@@H](c2ccccc2)[C@@]2(CCNC2=O)C1 | -109 |
| O=C(c1ccncc1)N1CCC2(CC1)CCN(C(=O)c1cccnc1)C2 | -93 |
| Cc1cnc(N2CCc3c(c(COc4cncnc4)nn3C)C2)nc1 | -98.8 |
| CSc1ccc(C(C(=O)O)N2CCC(CO)CC2)cc1 (stereo not drawn) | 3.68 |
| Cc1c[nH]c(CN2CCCCC2CCn2ccnc2C)c(C)c1=O (stereo not drawn) | 0.585 |
| Cc1cccc(C)c1Oc1ncccc1CNC(=O)C1COC(=O)N1 (stereo not drawn) | -4.65 |
| O[C@@H]1CN(CC2CC2)CC[C@H]1N1CCN(c2ccccc2F)CC1 | -50.3 |
| Cc1ccc(F)c(NC(=O)CCC(=O)N(C)Cc2nc(C)c[nH]2)c1 | 7.05 |
| CNc1nc(N2CCN(Cc3ccsc3)C(CCO)C2)nc2c1CCC2 (stereo not drawn) | 3.96 |

| SMILES | cytotoxicity at 10 µM [%] |
| --- | --- |
| CN(C)c1ncc(CNC2CC(=O)N(CCc3cccc(Cl)c3)C2)s1 (stereo not drawn) | -132 |
| CN(C)c1cnn(CC(=O)N2CCN(c3ccccc3)CC2)c(=O)c1 | -13.8 |
| CCc1nn(C)c(Cl)c1CN1CCCC2(CC1)CN(C)C(=O)O2 (stereo not drawn) | 5.63 |
| CCc1nc(N2CCN(c3ncccc3C#N)CC2)c2cnn(C)c2n1 | 10.8 |
| Cc1nc(C2CCCNC2)cc(N2CCc3nc(N)sc3C2)n1 (stereo not drawn) | -47.4 |
| CN(CC(=O)N1CCOC(CCc2ccccc2)C1)Cc1ccccn1 (stereo not drawn) | -1.83 |
| CC[C@H](Nc1nc(C(C)C)nc2c1cnn2C)c1ccccc1 | -47.5 |
| CSCc1noc(CNC(=O)C2CCN(C3CCCCC3)CC2)n1 | 8.45 |
| Cc1c[nH]c(C(=O)N2CCn3nc(C(=O)NC4CC4)cc3C2)n1 | -2.66 |
| CCCC1(NC(=O)C(c2ccc(F)cc2)N(C)C)CC1 (stereo not drawn) | -37.1 |
| Cc1cc(C(=O)N2CCCC3(CNC(=O)O3)C2)c2c(C)nn(C)c2n1 (stereo not drawn) | 10.8 |
| CCOCCC(=O)N1CCc2cccc(S(=O)(=O)N3CCOCC3)c2C1 | -7.41 |
| CCOCc1nc2c(c(NC(CC)c3cccnc3)n1)CCNCC2 (stereo not drawn) | -4.28 |
| Cn1cccc1C(=O)N1CCC2(CCCN(CC3CCC3)C2=O)C1 (stereo not drawn) | -2.6 |
| COc1ccc(-n2ncc(C(C)NC3CCSCC3)c2C)cc1 (stereo not drawn) | -4.57 |
| Cc1ccc(-c2ncc(C(=O)N3CCCC(CCN)C3)c(O)n2)cc1 (stereo not drawn) | -7.98 |
| Cc1nccc(-c2cccc(NCC(=O)N3CCCC(C)C3)c2)n1 (stereo not drawn) | -6.27 |
| CC(=O)Nc1nc(C(=O)N2CCCC(n3nc(C)nc3C)C2)cs1 (stereo not drawn) | -2.06 |
| CCNc1cc2c(nn1)CCN(C(=O)c1ccnc(-n3ccnc3)c1)C2 | -3.01 |
| CCc1nc(CN2CCCN(C(=O)c3ccco3)CC2)cs1 | 5.03 |
| CCn1cc(NC(=O)C2CCN(Cc3nc(C(C)C)no3)CC2)cn1 | 0.449 |
| COC(=O)CCc1c(C)nc2cc(O)nn2c1C | -7.18 |
| CCN(C(=O)Nc1cccnc1OC)C1CC1 | -9.11 |

| SMILES | cytotoxicity at 10 µM [%] |
| --- | --- |
| COC(C(=O)N1CCCN(Cc2cscn2)CC1)c1ccccc1 (stereo not drawn) | -8.34 |
| CN(Cc1nc(C2CC2)no1)C1CCCN(c2cccnn2)C1 (stereo not drawn) | -6.62 |
| CC(C)CCC(=O)NC(C)c1nnc2n1CCCCC2 (stereo not drawn) | -7.76 |
| Cc1nc(CN2CCCC2c2ccsc2)nc2ccccc12 (stereo not drawn) | 0.89 |
| COCCC(=O)N1CCc2c(CNc3ncccn3)cncc2C1 | 9.05 |
| CCC(CN1CCCC1)NC(=O)C1(c2cccc(F)c2)CC1 (stereo not drawn) | -5.72 |
| OCC1CCC2(CC1)CN(Cc1ccccc1F)Cc1ccccc1O2 (stereo not drawn) | 3.68 |
| Cc1cccc(CN(Cc2ccc(C)o2)C2CC(C)(C)NC(C)(C)C2)n1 | -2.42 |
| CC(C)n1nc(Cn2cccc2)c2c1CN(Cc1ccoc1)C2 | 1.49 |
| O=C(NC1CCC1)[C@@H]1CCO[C@@H]2CCN(CCc3ccccc3)C[C@H]21 | -7.24 |
| O=C(O)[C@]12CCCN(CC3CCOC3)C[C@H]1CN(c1ncccn1)C2 (stereo partly drawn) | -104 |
| O=C(N1CCOCC1)[C@@]12CCO[C@@H]1CCN(CC1CCCC1)C2 | -0.385 |
| CN(C)CCN1C[C@@H]2CN(S(=O)(=O)c3ccccc3)C[C@@H]2C1=O | -112 |
| COCC1CN(CCOc2ccc(Cl)cc2)Cc2c1cnn2C (stereo not drawn) | -102 |
| CN1CCCN(C(=O)c2ccnn2-c2ccc3ccccn23)CC1 | -107 |
| CN(C)CCN1CCO[C@H]2CCN(C(=O)c3cccs3)CC[C@@H]21 | -8.32 |
| Cn1ncc2c1CN(Cc1cccnc1)CC2COCC1CC1 (stereo not drawn) | -10.7 |
| CC(C)CO[C@H]1CN(S(=O)(=O)c2cn(C)cn2)[C@@H]2CCCO[C@H]12 | -148 |
| Cc1cnc(N2CCC3(CC2)CN(c2ccsc2)C(=O)CO3)nc1 | 7.34 |
| COCCN1CCOCC2(C1)CN(C(=O)c1conc1C)CCO2 (stereo not drawn) | 7.1 |
| CN(C)c1ccc(CN2C[C@@H]3CC[C@H]2CN(C2CCOCC2)C3)cn1 | -3.62 |

— ChEMBL document CHEMBL4513216, “Probing the Open Global Health Chemical Diversity Library for Multistage-Active Starting Points for Next-Generation Antimalarials” (ACS Infect Dis, 2020)
